Source: PubChem (several laboratories)
Rows were chosen to be rich in hits. Some 1.9% of all compounds tested hit in one or more screens of this group.
RanGTP-Impb inh = inhibitors of RanGTP-importin-beta interaction, primary screen, biochemical, FRET, CFP-Ran, YFP-importin-beta, homogeneous; cell-free CFP-Ran/YFP-importin-beta FRET ratio; inhibition, % (no concentration beside the values); 300,000 compounds, 1.1% hits;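 active = more than half of the replicate wells show a fall in the fluorescence ratio signal beyond about 16%, limit read from the data, passing the limit was not always enough; inconclusive = exactly half of the replicate wells pass the set limit; inactive = fewer than half of replicates pass the limit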;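 note: 0% = DMSO wells and 100% = Ran loaded with GDP instead of GTP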
LANA-H2B inh = blocks KSHV LANA binding to histone H2A/H2B. cell-free LANA-H2A/H2B peptide, fluorescence polarization. inhibition, % (test concentration not listed). 320,000 compounds, 0.6% hits. AID 2629; in the data active = inhibition mostly above about 10%, no sharp cut-off; inactive = mostly below about 6.7%
Target sequence (Q9QR71 whole entry, looked up): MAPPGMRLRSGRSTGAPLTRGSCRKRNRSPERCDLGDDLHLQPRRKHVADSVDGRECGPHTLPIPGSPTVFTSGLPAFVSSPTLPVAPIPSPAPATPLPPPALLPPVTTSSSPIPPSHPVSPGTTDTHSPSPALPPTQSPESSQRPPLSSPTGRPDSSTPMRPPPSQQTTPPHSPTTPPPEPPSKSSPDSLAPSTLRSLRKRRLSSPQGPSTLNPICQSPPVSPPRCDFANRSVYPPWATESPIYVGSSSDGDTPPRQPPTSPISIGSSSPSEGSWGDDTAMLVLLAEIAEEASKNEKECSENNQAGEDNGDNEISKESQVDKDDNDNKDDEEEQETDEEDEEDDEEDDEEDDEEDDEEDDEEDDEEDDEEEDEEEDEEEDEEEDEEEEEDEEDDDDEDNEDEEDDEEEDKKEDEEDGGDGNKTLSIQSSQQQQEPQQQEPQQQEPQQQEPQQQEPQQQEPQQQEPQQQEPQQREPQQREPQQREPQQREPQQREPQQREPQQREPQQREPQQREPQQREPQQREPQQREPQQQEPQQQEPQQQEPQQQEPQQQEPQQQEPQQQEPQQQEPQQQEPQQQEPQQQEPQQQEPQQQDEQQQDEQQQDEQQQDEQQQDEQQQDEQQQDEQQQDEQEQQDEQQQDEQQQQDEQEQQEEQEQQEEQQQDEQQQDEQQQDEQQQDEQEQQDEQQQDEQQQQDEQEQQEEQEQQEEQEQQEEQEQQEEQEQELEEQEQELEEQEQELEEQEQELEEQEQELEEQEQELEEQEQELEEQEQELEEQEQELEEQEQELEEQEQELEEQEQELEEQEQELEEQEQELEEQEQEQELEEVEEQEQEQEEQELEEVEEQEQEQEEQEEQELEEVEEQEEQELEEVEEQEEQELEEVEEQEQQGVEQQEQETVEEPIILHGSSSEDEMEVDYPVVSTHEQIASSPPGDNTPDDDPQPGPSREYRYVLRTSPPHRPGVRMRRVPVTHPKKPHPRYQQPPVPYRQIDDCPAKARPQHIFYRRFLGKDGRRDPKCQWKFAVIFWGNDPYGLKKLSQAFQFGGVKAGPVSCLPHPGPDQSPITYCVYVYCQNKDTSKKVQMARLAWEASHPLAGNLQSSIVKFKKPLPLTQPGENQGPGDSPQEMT
CaV13 FRET inh = Disruptors of the CACNA1D IQ motif to Ca2+-dependent inactivation inhibitor domain association, primary screening, Förster resonance energy transfer in intact living …. HEK cells, CFP/YFP FRET ICDI-IQ, plate reader, 10 min; percent FRET-ratio fall versus neutral wells. inhibition, % at 12.3 µM. 340,000 compounds, 0.098% hits;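 active = mean replicate inhibition of at least 30% and at least 1% of replicates passing that level; inconclusive = only one of the two criteria is met; inactive = neither criterion is met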;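 note: 0% = median of the neutral control wells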
Runt-CBFb FRET = blocks binding of human RUNX1 Runt domain to CBFb; Q01196+Q13951; Cerulean-Runt/Venus-CBFb FRET ratio 530/480, 1 h; inhibition, % at 20 µM; 220,000 compounds, 0.46% hits; AID 1496;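 active = inhibition over about 50% at 20 µM in the single-dose screen, limit read from the data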;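 note: 0% = DMSO wells and 100% = excess unlabeled CBFb competitor control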
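Reagent – Venus-CBFb binding partner, 100 nM · Assay system – Cerulean-tagged RUNX1 Runt domain (FRET donor) fusion protein · Input – 100 nM per protein · Incubation – two 1 h room-temperature incubations shielded from light · Measured by – FRET fluorescence · Medium – Tris buffer pH 7.5 with salts and BSA · Benchmarks – unlabeled CBFb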
Runt-SMMHC FRET = Runt domain-CBFb-SMMHC interaction inhibition. Q01196+Q13951. Cerulean-Runt/Venus-CBFb-SMMHC FRET ratio 530/480, 1 h. inhibition, % at 20 µM. 220,000 compounds, 0.74% hits;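 active = mean inhibition across duplicate retests at 20 µM reaching about 50%, limit read from the data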;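 note: 0% = DMSO wells and 100% = wells with excess untagged CBFb-SMMHC; inhibitors lower the FRET ratio by blocking Runt binding to CBFb-SMMHC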
HDAC3 inh = blocks human histone deacetylase 3; O15379; recombinant HDAC3, fluorogenic peptide/trypsin coupled, fluorescence; inhibition, % at 8.3 µM; 320,000 compounds, 0.15% hits; AID 2718; in the data active = inhibition above about 26%, passing the limit was not always enough; inconclusive = no clear call, values can overlap the other calls
* marks the source's active call; other numbers are inactive results; i = inactive; ? = inconclusive; · = no result shown; + = active, no number.

SMILES	RanGTP-Impb inh	LANA-H2B inh	CaV13 FRET inh	Runt-CBFb FRET	Runt-SMMHC FRET	HDAC3 inh
OC(c1ccccc1)c1ccncc1 (stereo not given)	1	-8	-11	·	·	-5
Cc1ccc2c(c1)N(C(C)C(=O)NCc1cccs1)C(=O)CO2 (stereo not given)	5	20*	-16	1	0	2
O=C(NCCc1nc2ccccc2[nH]1)/C(=C/c1ccco1)NC(=O)c1ccc(Br)cc1	2	-6	-2	-1	-2	3
Cc1c(Cc2ccccc2)c(=O)oc2c(O)c(O)ccc12	-1	·	-5	19	8	·
CCN(CC)S(=O)(=O)c1ccc(C(C)NCC(=O)Nc2ccccc2C(=O)NC2CC2)cc1 (stereo not given)	·	·	-6	·	·	·
O=Cc1c(N2CCN(CCO)CC2)nc2ccccn2c1=O	79*	4	-7	·	·	?
COC(=O)C1=CN(C)C=C(C(=O)OC)C1c1ccsc1	33*	·	·	108*	61*	·
Cc1noc(C)c1NC(=O)N(C)C[C@@H]1OCc2cn(nn2)CCCC(=O)N([C@H](C)CO)C[C@H]1C	·	·	-7	·	·	·
CCOC(=O)c1cc(C(C)(C)C)nc(SC)c1C#N	3	30*	-5	-2	-2	8
COc1ccc2c(c1)O/C(=C\c1sccc1C)C2=O	29*	4	-5	3	15	4
Cc1[nH]c2ccccc2c1CCO	6	-1	·	43	-2	13
Cc1ccc(/C=N/NC(=O)c2nnn(-c3nonc3N)c2C)o1	·	3	·	·	·	8
Nc1nc2nc(-c3cccs3)cc(C(F)(F)F)n2n1	62*	0	-2	66*	91*	-60
COc1ccc(S(=O)(=O)C(C#N)c2nc3ccccc3nc2N2CCCC(C)C2)cc1 (stereo not given)	13	0	·	6	0	-8
CCOc1ccccc1N=c1oc2cc(O)ccc2cc1C(=O)NCC1CCCO1 (stereo not given)	180*	-7	33*	53*	59*	-31
Cc1[nH]c2ccccc2c1/C=C/C(=O)c1ccccc1	41*	3	-13	-31	-36	7
Cc1noc(C)c1C(=O)N1CCCC(Nc2ccc(C(C)C)cc2)C1 (stereo not given)	4	21*	-5	·	·	0
COc1cc2c(cc1OC)C(C)=NC1(CCCCC1)C2	5	8.0*	-21	4	15	·
CC1(C)CC(CC(=O)O)CC(C)(C)N1	0	0	3	1	-2	4
COc1cc(Cl)ccc1NC(=S)N(CCCN1CCOCC1)Cc1cn(C)c2ccccc12	1	-8	-8	43	30	5
COc1ccc(C2C3=C(CC(C)(C)CC3=O)Nc3n[nH]c(C)c32)cc1 (stereo not given)	6	4	-7	-1	0	-20
Clc1ccc(SCCCCN2CCNCC2)cc1	4	1	-5	-2	1	5
CC(C)CNC(=S)N(CCN(C)C)Cc1cc2cc3c(cc2[nH]c1=O)OCCO3	4	2	-6	·	·	7
NC(=O)c1cc([N+](=O)[O-])ccc1NCc1cccnc1	3	2	42*	-2	-3	3
Cc1ccn2c(C(=O)N/N=C\c3ccc4c(c3)OCO4)c(C)nc2c1	1	1	-5	0	-1	4
SMILES	RanGTP-Impb inh	LANA-H2B inh	CaV13 FRET inh	Runt-CBFb FRET	Runt-SMMHC FRET	HDAC3 inh
CCCCC1C(C#N)=C(C)NC2=C1C(=O)CC(C)(C)C2 (stereo not given)	9	-4	-3	32	69*	-9
CC1(OC(=O)C2CCCC2)C(=O)C=C2C=C(c3ccsc3)N(C(CO)CO)C=C2C1=O (stereo not given)	18*	-6	-6	3	28	6
CCOc1ccc(NC(=O)COC(=O)CCN2C(=O)C3CC=CCC3C2=O)cc1OCC (stereo not given)	·	40*	-5	·	·	-6
Cc1ccc2c(c1)nnn2C1CCN(S(=O)(=O)c2ccc(C(=O)O)cc2)CC1	-2	126*	-1	1	-4	0
CCN1CCN(c2nc3ccccn3c(=O)c2C=O)CC1	110*	3	-3	·	·	6
Fc1cc(F)cc(NC(=S)Nc2ccccc2N2CCOCC2)c1	-4	4	-6	7	1	0
O=S(=O)(NC(=S)NC1CCCCC1)c1ccccc1	2	10*	-3	3	-1	0
Cc1ccc(S(=O)(=O)[N-]c2nc3ccccc3nc2-n2cc[n+](CCC(C)C)c2)cc1	?	2	-6	-2	32	4
COc1ccc(NC2=C(Cl)C(=O)N(c3ccccc3)C2=O)c(OC)c1	0	15*	-3	-1	-4	-8
Cc1c(OC(=O)CNC(=O)OC(C)(C)C)ccc2c3c(c(=O)oc12)CCC3	·	6	-6	37	83*	2
Fc1ccc(Oc2nc(-c3ccccc3)nnc2C(F)(F)F)cc1	-2	10*	-1	1	6	7
O=[N+]([O-])c1cccc(Cn2cnc3c(=S)nc[nH]c32)c1	·	·	-7	·	·	·
Cc1cc(N2C(=O)C(O)=C(C(=O)c3cc4ccccc4o3)C2c2ccc(Br)cc2)no1 (stereo not given)	47*	3	-20	·	·	3
CC(C)C(NC(=O)c1cccs1)C(=O)NC1CCCCC1 (stereo not given)	2	0	-5	·	·	0
COCCN(CCOC)S(=O)(=O)c1ccc(C(=O)Nc2nnc(C3CC3)o2)cc1	-4	+	-5	0	5	-2
O=C(COC(=O)C1CC2C=CC1C2)NCc1ccccc1Cl (stereo not given)	1	0	-5	-2	5	2
COC(=O)c1ccc2c(c1)C(=O)/C(=C/c1ccc(O)cc1)O2	19*	-22	-14	-226	-106	5
N#Cc1ccc(/C=N/NC(=O)c2cccc(S(=O)(=O)N3CCOCC3)c2)cc1	32*	-3	3	1	-1	7
COCCCn1c(=O)/c(=C\c2ccc(OC(F)F)c(OC)c2)s/c1=C(/C#N)C(N)=O	-173	29*	-4	-89	81*	0
COc1ccc(CNC(=O)COC(=O)/C=C/c2cccc(Br)c2)cc1	-1	-175	0	-2	-2	-1
CCOc1ccc(N=c2oc3cc(O)ccc3cc2C(=O)NCC2CCCO2)cc1 (stereo not given)	184*	3	23	121*	106*	-1
Cc1ccc(N(CC(=O)Nc2cc(Cl)ccc2Oc2ccccc2)S(C)(=O)=O)c(C)c1	?	-6	-5	0	0	17
COC(=O)c1cc2c(C(F)(F)F)nn(C)c2s1	-4	3	-3	0	0	8
CC1CCc2onc(C(=O)NCc3ccco3)c2C1 (stereo not given)	-3	+	-3	2	5	2
CC(=O)Nc1ccc(S(=O)(=O)Oc2cccc(/C=C3\SC(N)=NC3=O)c2)cc1	4	2	-5	-2	0	6
Cc1ccc(S(=O)(=O)NC(C(=O)OCC(=O)NC2CCS(=O)(=O)C2)C(C)C)cc1 (stereo not given)	2	-5	-5	2	3	2
